Assay: Toxicity liver stage against HepG2, at 10uM
Assay type: cell-based
Set-up: test concentration 10 uM, cell line HepG2-A16-CD81EGFP
Conditions: human, HepG2-A16-CD81EGFP cells; read-out: INHIBITION
In short: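 Uninfected HepG2-A16-CD81EGFP cells, 3 × 10^3 per well, 1536-well, plated on prespotted compound at 10 μM final, parasite-free screening media added to match infected plates; puromycin 10 μM positive, DMSO 0.5% negative; run in parallel with 48 h PbLuc assay at 37 °C, 5% CO2; viability by CellTiter-Glo luminescence, normalized to controls.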

SMILES	cytotoxicity at 10 µM [%]
O=C(O)CC1COCCN1C(=O)C1(c2ccc(Cl)cc2)CCC1 (configuration not stated)	-17.8
Cn1cnc2ccc(NC(=O)CC3CCN(C4CCCCC4)CC3)cc21	25.9
COc1ccc(COCC(O)CNC(=O)c2cnc(C)cn2)cc1 (configuration not stated)	-2
CC(C)[C@@H]1CN(Cc2ccccc2C#N)C[C@H]1NC(=O)N(C)C	-12.3
CC(C)CC(NCc1cscn1)c1ccccn1 (configuration not stated)	2.5
Cc1nc(CN2CCC3(CC2)CC(=O)N(C)c2ccccc23)cs1	0.0115
CSC1=Nc2c(cnn2-c2cccc(Cl)c2)C2=NCCCN12	4.81
CCc1noc(CN(C)CC(c2cccs2)N2CCOCC2)n1 (configuration not stated)	-4.56
CCOCCc1nc(Cc2ccccc2)n[nH]1	7.9
Cc1csc(CN2CC[C@H]3C[C@@H](c4nc(C)no4)O[C@@H]3C2)n1	3.8
CNc1ncc(CN(C)C(=O)c2cccc(-n3cccn3)c2)cn1	-2.38
COc1ccc(-c2nnc(C(C)N3CCC4(CC3)OCCO4)o2)cc1 (configuration not stated)	12.5
CCn1c(C)cc(C(=O)NCc2cccc(NS(C)(=O)=O)c2)c1C	-2.6
O=C(Cn1cc(I)cn1)N1CCOCC1	-10.2
CN(C)CCN1C[C@@H]2CN(C(=O)C3CCOC3)C[C@@H]2C1=O (some centres not stated)	-5.18
COCC1COCCC12CCN(S(=O)(=O)c1ccccc1)CC2 (configuration not stated)	0.242
Cc1nc(-c2nnc[nH]2)sc1C(=O)N1CCCC1c1ccsc1 (configuration not stated)	-3.34
c1cnc(N2CC[C@@H]3O[C@@H](COCc4cccnc4)CC[C@@H]32)nc1	11.2
Cc1cc(C(=O)N2CCC3(CCCN(CC4CC4)C3=O)C2)c(C)n1C (configuration not stated)	-5.5
Cc1cc(C[S+]([O-])Cc2ccccc2F)on1 (configuration not stated)	-8.37
COc1ccc(Br)cc1NCC(=O)NC(C)(C#N)C1CC1 (configuration not stated)	23.4
COc1ccc(NC(=O)N2CCCC(CO)C2)c(C)c1 (configuration not stated)	-8.33
Cc1csc(NC(=O)CN2CCc3c(nc(C4CC4)n3C)C2)n1	-6.6

SMILES	cytotoxicity at 10 µM [%]
Cc1cc(NC(=O)Cn2ncc(Br)c2C)no1	4.12
CN(CC(=O)NC(C)(C)C)Cc1cccc2c1OCCO2	-26.5
Cc1noc([C@@H]2CC[C@@H]3[C@@H](CCN3S(=O)(=O)c3ccccc3)O2)n1	2.43
O=C(COCC1CC1)N1CCCC1c1nc(-c2ccccc2F)c[nH]1 (configuration not stated)	-0.025
CNC(=O)[C@@H]1[C@@H](c2ccccc2)CN2CCN(Cc3cccs3)C[C@H]12	11
Cc1cc(CN2Cc3ccccc3CC2c2nnc(C)o2)on1 (configuration not stated)	-0.962
CCOc1ccc2[nH]c(=O)c(CN3CCCC(CO)(CO)C3)cc2c1	22.3
FC(F)(F)Cn1ccnc1CNCCn1cccn1	-6.4
CN1CCN(CC2(O)CCCN(C(=O)Cc3cccc(O)c3)CC2)CC1 (configuration not stated)	-4.86
Cc1nc(C)n(CC2CCCN(CCCOc3ccccc3)C2)n1 (configuration not stated)	3.15
COc1cccc(Cn2ncnc2CNC(C)=O)c1	0.15
O=C(c1ccccc1F)N1CCC2(CC1)CC(Oc1ccccn1)CO2 (configuration not stated)	-113
N#Cc1ncn(CCC(=O)Nc2c(Cl)cccc2Cl)n1	-11.4
CCOCc1cccc(NC(=O)C2COCCO2)c1 (configuration not stated)	3.96
COC(=O)c1cccn1C1CCN(C(=O)c2cc(F)ccc2C)CC1	-2.13
O=C(NCCOc1ccc(Cl)cn1)Nc1nccs1	11.3
Cc1ccccc1C(CNC(=O)CSc1nnc(N)s1)N(C)C (configuration not stated)	12
CCN1CCN(C(=O)NCCOc2ccc3c(c2)OCO3)CC1	-4.59
Cc1cc(C(F)(F)F)nn1CCCNC(=O)C1CCCC1	-4.93
CNS(=O)(=O)c1ccc(CNC(=O)N2CCOC(C)C2)cc1 (configuration not stated)	9.15
Cc1cc(=O)[nH]c(=O)n1COCc1ccccc1	-12.5
Cc1cc(F)cc2c(N3CCC(S(N)(=O)=O)CC3)c(C#N)cnc12	0.79
COc1ccc(CN[C@@H]2CO[C@H](CNC(=O)N3CCOCC3)[C@H]2O)cc1	-1.57

SMILES	cytotoxicity at 10 µM [%]
Cc1cnc(CN2C[C@H]3CC(Oc4ccccc4)C[C@H]3C2)cn1 (some centres not stated)	-24.3
CCOc1ccccc1C(=O)NS(=O)(=O)c1ccc2c(c1)OCCCO2	5.04
CN(CCc1ccccn1)c1cnn(C)c(=O)c1Br	-5.03
CCCNC(=O)CSCc1ccc(S(=O)(=O)N(C)C)o1	9.8
Cc1ccc(-c2nnc(CNC(=O)c3cccnc3)o2)cn1	-2.72
CC(O)(CNS(=O)(=O)Cc1ccon1)c1ccsc1 (configuration not stated)	2.76
Fc1cccc(CN2CCC(c3noc(-c4cnccn4)n3)CC2)c1F	-1.37
Cc1cccc(CNCC2(O)CCCN(CC3CCCCC3)C2=O)n1 (configuration not stated)	-10.5
Cn1ccnc1CN1CCN2C[C@H](OCc3cccnc3)C[C@H]2C1	-1.29
O=C(Cn1cnc2sccc2c1=O)NCCc1nnc2ccccn12	3.57
CCC1CN(Cc2cccc(C(=O)N(C)C)c2)CCN1CCOC (configuration not stated)	-2.99
NC(=O)c1cnn2c1NCC(CNCCCc1ccccc1)C2 (configuration not stated)	-9.24
CN1CCC(C(=O)N2CCCN(c3cccnn3)CC2)C1 (configuration not stated)	-8.82
Cc1cc(NC(=O)NC(C)(C)c2nc(C)c(C)s2)no1	-1.95
CCN(CC)C(=O)c1ccn(COc2c(Cl)cccc2Cl)n1	11.6
O=c1[nH]c(COc2ccc(Cl)cc2)nc2c1CCNC2	6.6
CC(C)n1c2ccccc2c2c1cc(C(=O)NCCO)n2C(=O)N(C)C	-93.8
Cc1nc(N)nc(C)c1CC(=O)NCc1ccc2nonc2c1	5.6
CC(C)CCN1C2(CCN(Cc3nccs3)C2)c2ccccc2S1(=O)=O (configuration not stated)	-65
CN(C(=O)c1ccon1)[C@@H]1CCC[C@@H](Oc2ccccc2)[C@@H]1O	-17.5
CC(=O)Nc1ncc(S(=O)(=O)Nc2ccc(F)cc2)s1	0.976
Cc1cc(CN2CCN(C(=O)Nc3cccnc3)CC2)on1	-7.72
CCOCC1CN(S(=O)(=O)c2ccccc2)Cc2nccn2C1 (configuration not stated)	-112

SMILES	cytotoxicity at 10 µM [%]
CSCCCN(CCN1CCOCC1)Cc1ccco1	8.05
Cn1cc(C(=O)N2CCN(Cc3ccsc3)CC2)cn1	-10
O=C(NC1CC1)c1ccnc(N2CCOC(c3ccc(Cl)c(Cl)c3)C2)c1 (configuration not stated)	14
CCOCC1CN(C(=O)c2cnoc2C)Cc2cn(CC3CC3)nc21 (configuration not stated)	17
CS(=O)(=O)N1CCC(n2nnn(-c3ccccc3)c2=O)CC1	2.58
NC(=O)NCC1CCCCN1C(=O)c1cc(F)cc(F)c1 (configuration not stated)	-8.15
O=C(N[C@@H]1CCNC[C@H]1O)c1cc(F)cc(Cl)c1	-3.12
COCC1c2nnn(CC3CC3)c2CCN1C(=O)c1ccnnc1 (configuration not stated)	-7.44
CCn1cc(S(=O)(=O)N(C)Cc2c(Br)cnn2CC)c(C)n1	3.3
CCN(CC)S(=O)(=O)N1CCC(c2c(C(N)=O)sc3ccccc23)C1 (configuration not stated)	1.4
O=C(NCc1cn2cccnc2n1)C1CC(=O)N(Cc2ccccn2)C1 (configuration not stated)	2.69
Cc1cc(NC(=O)NCCc2ccccc2)n(C)n1	-9.19
Cc1cc(C(=O)NCc2ccco2)nn1C	-2.8
CC(C)c1nn(C)c(N(C)C)c1CNCc1ccnn1C	0.926
CCOCCCNCc1cc(O)c2cc(C)ccc2n1	-11.1
CN(Cc1ccsc1)C(=O)c1nc(N2CCCC2)ncc1Cl	-45.5
CC(C)(CO)CNC(=O)c1cc(-c2cc[nH]n2)n2ccccc12	20
Cc1ccc(C(=O)N2CCC(Oc3cccc(C)c3C)CC2)c(=O)[nH]1	-6.48
CC(=O)N1CC[C@H]2OCC[C@@]2(C(=O)NCc2cnc(C)cn2)C1	-106
Cc1cc(C)c2nc(CNCCNS(C)(=O)=O)cc(O)c2c1	0.145
O=C(C1CCOc2ccccc21)N1CCOc2cccc(F)c21 (configuration not stated)	4.52
COc1ccc2c(ccn2CCC(=O)/N=c2\[nH]nc(C3CCCO3)s2)c1 (configuration not stated)	-8.07
CCOC(=O)C1CN(C(=O)C2CCOCC2)Cc2ncn(CC)c21 (configuration not stated)	5.65

SMILES	cytotoxicity at 10 µM [%]
O=c1[nH]c(NCc2cccc(OC(F)F)c2)nc2c1CCNC2	2.47
Cn1ccc(C(=O)NCc2cccc(CN3CCCC3)c2)cc1=O	-3.07
Fc1ccccc1C(CNc1ccncn1)N1CCCC1 (configuration not stated)	2.84
COc1ccnc(NC(=O)c2cscn2)c1	9.72
Cc1ccc(N2CC[C@H]3[C@@H]2CCC(=O)N3CCN2CCOCC2)nn1	-3.18
N#Cc1ccc(N2CCC(OCCc3ccccc3)CC2)nc1	-9.67
O=c1cc2c(nn1CN1CCSCC1)CCC2	-4.86
CN(Cc1ccc(F)cc1)CC1(O)CCCN(CC(C)(C)C)C1=O (configuration not stated)	-9.35
Cc1ncncc1-c1ccnc(N(C)C)n1	-8.3
CN(C)CCN1CC2(CCC1=O)CCN(C(=O)c1ccn(C)n1)CC2	-11
Cn1ccnc1CN1CCC2(CC1)CN(c1cncnc1)C(=O)CO2	-69.2
CN(C)Cc1cnc(C2CCN(C(=O)c3cc(F)cc(F)c3)C2)[nH]1 (configuration not stated)	2.5
COc1ccc(-c2ccnc(N)c2)c(OC)c1	17.6
COc1cc(N2CCc3ncnc(-c4cnn(C)c4)c3CC2)ncn1	8.46
O=C1O[C@@H]2CN(Cc3cccc(O)c3)C[C@@H]2N1CCCN1CCOCC1	0.476
CN(CCOc1ccc(C#N)cc1)CC1CCS(=O)(=O)C1 (configuration not stated)	-6.94
CC(C)(C)c1cnc(CN2CCC(c3ccnn3CCO)CC2)o1	-3.15
O=C(NCCCn1cncn1)c1ccc(-c2ccco2)[nH]c1=O	2.87
Cc1cc(C)c(CNC(=O)N2CCOC(c3ccccc3)C2)c(=O)[nH]1 (configuration not stated)	0.0687
CCOCc1nc2c(c(N(C)Cc3ccsc3)n1)CCNCC2	11.1
